Reference: ChEMBL document CHEMBL1139868, “Synthesis, DNA binding, and Leishmania topoisomerase inhibition activities of a novel series of anthra[1,2-d]imidazole-6,11-dione derivatives” (J Med Chem, 2007)

Tests used:
DNA = assay: Binding affinity to calf thymus double stranded DNA; assay type: nucleic-acid assay; conditions: Bos taurus
How it was run: (§1)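 UV-vis absorption titration: increasing concentrations of dsDNA (calf thymus DNA, poly[d(A-T)]2 or poly[d(G-C)]2) added to ligand in buffer. Hypochromicity and red-shift of the long-wavelength absorption band were followed. Binding constants were obtained by the half-reciprocal plot method.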

[1] = Binding affinity to double stranded poly[d[A-T)]2 DNA; conditions: Homo sapiens; how it was run: as §1
[2] = Binding affinity to double stranded poly[d[G-C)]2 DNA; conditions: Homo sapiens; how it was run: as §1
[3] = target: T1, DNA topoisomerase I (Leishmania donovani donovani) (UniProt Q9NJG8); assay: Inhibition of Leishmania donovani topoisomerase 1-induced relaxation activity assessed as recovery of supercoiled DNA at 50 uM
T1 sequence (whole entry): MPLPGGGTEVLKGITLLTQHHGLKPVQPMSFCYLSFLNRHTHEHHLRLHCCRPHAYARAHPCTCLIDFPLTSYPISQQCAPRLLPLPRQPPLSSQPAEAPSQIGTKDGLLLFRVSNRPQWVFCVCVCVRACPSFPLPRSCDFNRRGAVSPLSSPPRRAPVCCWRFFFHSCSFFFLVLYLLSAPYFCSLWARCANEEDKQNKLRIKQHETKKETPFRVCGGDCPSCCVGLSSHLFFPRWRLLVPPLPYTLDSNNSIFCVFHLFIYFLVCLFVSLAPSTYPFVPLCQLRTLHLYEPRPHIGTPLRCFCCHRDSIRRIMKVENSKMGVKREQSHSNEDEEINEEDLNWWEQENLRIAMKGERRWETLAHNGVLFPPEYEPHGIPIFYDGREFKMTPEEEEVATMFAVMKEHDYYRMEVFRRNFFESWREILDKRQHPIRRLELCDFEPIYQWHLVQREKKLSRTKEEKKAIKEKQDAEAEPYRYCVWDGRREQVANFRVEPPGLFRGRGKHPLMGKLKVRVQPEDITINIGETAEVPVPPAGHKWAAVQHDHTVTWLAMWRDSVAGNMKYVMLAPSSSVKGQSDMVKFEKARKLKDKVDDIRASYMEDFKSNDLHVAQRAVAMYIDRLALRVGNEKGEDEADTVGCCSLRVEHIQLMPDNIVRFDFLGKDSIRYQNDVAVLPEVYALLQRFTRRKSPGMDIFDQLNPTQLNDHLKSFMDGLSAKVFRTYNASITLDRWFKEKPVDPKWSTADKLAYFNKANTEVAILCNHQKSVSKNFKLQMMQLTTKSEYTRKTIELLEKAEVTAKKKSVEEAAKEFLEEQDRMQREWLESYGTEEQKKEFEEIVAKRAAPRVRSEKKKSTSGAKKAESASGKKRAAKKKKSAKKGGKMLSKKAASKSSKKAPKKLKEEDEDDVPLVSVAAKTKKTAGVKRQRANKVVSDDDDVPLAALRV

[4] = target: T1, DNA topoisomerase I (Leishmania donovani donovani); assay: Inhibition of Leishmania donovani topoisomerase 1-induced relaxation activity assessed as recovery of supercoiled DNA at 20 uM
[5] = target: T1, DNA topoisomerase I (Leishmania donovani donovani); assay: Inhibition of Leishmania donovani topoisomerase 1-induced relaxation activity assessed as recovery of supercoiled DNA at 10 uM

Row | Structure (SMILES) | Ka (DNA) | Ka [1] | Ka [2] | inhibition [3] | inhibition [4] | inhibition [5]
1 | CN(C)CCCOc1ccc(-c2nc3ccc4c(c3[nH]2)C(=O)c2ccccc2C4=O)cc1 | 2.1 10^5/M | 4.1 10^5/M | 3 10^5/M | 5% |  | 
2 | CCN(CC)CCCOc1ccc(-c2nc3ccc4c(c3[nH]2)C(=O)c2ccccc2C4=O)cc1 | 1.9 10^5/M | 3.2 10^5/M | 2.3 10^5/M | 10% | 2% | 
3 | O=C1c2ccccc2C(=O)c2c1ccc1nc(-c3ccc(OCCCN4CCN(CCO)CC4)cc3)[nH]c21 | 1.9 10^5/M | 3 10^5/M | 2.2 10^5/M | 5% |  | 
4 | O=C1c2ccccc2C(=O)c2c1ccc1nc(-c3cccnc3)[nH]c21 |  |  |  | 80% | 15% | 9%
5 | CN1CCN(CCCOc2ccc(-c3nc4ccc5c(c4[nH]3)C(=O)c3ccccc3C5=O)cc2)CC1 | 1 10^5/M | 2.8 10^5/M | 1.9 10^5/M | 10% |  | 
6 | O=C1c2ccccc2C(=O)c2c1ccc1nc(-c3ccc(OCCCn4cnnn4)cc3)[nH]c21 | 0.5 10^5/M | 0.5 10^5/M | 0.3 10^5/M | 95% | 92% | 80%
7 | O=C1c2ccccc2C(=O)c2c1ccc1nc(-c3ccccn3)[nH]c21 |  |  |  | 75% | 20% | 9%
8 | O=C1c2ccccc2C(=O)c2c1ccc1nc(-c3ccc(OCCCn4ccnc4)cc3)[nH]c21 | 1.1 10^5/M | 1.8 10^5/M | 0.6 10^5/M | 91% | 77% | 62%
9 | O=C1c2ccccc2C(=O)c2c1ccc1nc(-c3ccc(OCCCN4CCOCC4)cc3)[nH]c21 | 0.6 10^5/M | 1.1 10^5/M | 0.5 10^5/M | 92% | 77% | 46%
10 | CC[C@@]1(O)C(=O)OCc2c1cc1n(c2=O)Cc2cc3ccccc3nc2-1 |  |  |  | 65% | 55% | 39%
